This is a sample that favours compounds with a hit; in the whole collection about 9.8% have one here.
Rad51 HR inh = human RAD51 strand exchange inhibitors, primary screen, biochemical, fluorescence; AID 1385, 2008; 200,000 compounds, 0.085% hits; hRad51 DNA strand exchange, fluorescence dequenching; inhibition, % at 10 µM;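 active = inhibition above 40% at the single screening dose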;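 note: 0% = DMSO control wells and 100% = blanks with heterologous ssDNA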
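Test system: preformed human Rad51 ssDNA filaments. Compound dosing: single dose, 10 µM final compound. Incubation: filaments 15 min 37 °C, then compound 30 min. Technique: FRET fluorescence dequenching, excitation 485 nm, emission 520 nm. Read-out basis: percent inhibition from fluorescence, normalised to plate control and blank means. Benchmarks: plate controls and plate blanks.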
L major viab = Leishmania major promastigote growth inhibition, primary screen; 200,000 compounds, 9% hits; Leishmania major promastigotes, resazurin fluorescence viability; inhibition, % at 10 µM; in the data active = inhibition above about 50%;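 note: promastigotes grown with compound for 44 hours at 28 °C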
WT yeast gro inh = growth inhibition of WT strain, primary screen, mitochondrial fusion inhibitor project, WT and mutant strains, chemical genetic; mitochondrial fusion phenotypic screen; inhibition, % at 10 µM; 190,000 compounds, 2.1% hits; AID 1362, 2008; in the data active = inhibition above about 58%; tested in S. cerevisiae
PMI act = activators of human PMI, primary screen, biochemical, fluorescence intensity, near-Km mannose 6-phosphate; purified human PMI, coupled resazurin fluorescence, 20 min; hits give high values; 1 = vehicle control, 0 substrate-free wells; activation factor at 20 µM; 190,000 compounds, 0.005% hits;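 active = activation factor of 2 or more at 20 µM, relative to plate controls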
Target sequence (P34949 whole entry, looked up): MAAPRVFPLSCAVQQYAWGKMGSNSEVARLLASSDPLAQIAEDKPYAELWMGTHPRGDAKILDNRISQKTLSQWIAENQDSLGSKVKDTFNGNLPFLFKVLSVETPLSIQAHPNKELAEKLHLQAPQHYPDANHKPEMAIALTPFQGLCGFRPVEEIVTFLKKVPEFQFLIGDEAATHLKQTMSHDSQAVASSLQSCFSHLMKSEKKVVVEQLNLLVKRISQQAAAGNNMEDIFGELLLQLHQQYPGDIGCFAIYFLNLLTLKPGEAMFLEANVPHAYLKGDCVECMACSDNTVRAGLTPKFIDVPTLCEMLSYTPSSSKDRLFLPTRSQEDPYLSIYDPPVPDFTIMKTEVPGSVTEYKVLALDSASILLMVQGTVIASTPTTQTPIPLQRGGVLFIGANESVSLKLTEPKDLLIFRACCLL
PMI act satM6P = human PMI activators, high substrate, primary screen, biochemical, fluorescence intensity, near-saturating mannose 6-phosphate; Mannose-6-phosphate isomerase (Homo sapiens), P34949; coupled PMI enzyme assay, resazurin fluorescence, 20 min; hits give high values; 1 = untreated enzyme, 0 = substrate-free blank; AID 1216, 2008; 190,000 compounds, 0.34% hits; activation factor at 20 µM;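 active = activation factor of 2 or more at 20 µM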
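Test system: human PMI in coupled enzyme assay; Input: PMI at 15 ng/mL final; Medium: HEPES buffer, pH 7.4; Schedule: 20 min incubation at room temperature; Technique: resorufin fluorescence at Ex 544/Em 590 nm; Compound: 20 µM single dose; Probe or stimulus: Near-saturating mannose-6-phosphate, 1.0 mM.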
Calpain2 inh = inhibitors of pig calpain II, primary screen, biochemical, fluorogenic peptide substrate, 1536-well | 220,000 compounds, 0.37% hits | inhibition, % at 16 µM | purified calpain II, 30 min | AID 1236, 2008;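 active = inhibition above about 50%, limit read from the data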
Active calls of the source: *.

`CCn1cc(C(C)NC(=O)Nc2ccc3c(c2)OCO3)c(C)n1` (centres undefined) gave Rad51 HR inh 6, L major viab -2, WT yeast gro inh -4, PMI act 0.9, PMI act satM6P 0.9 and Calpain2 inh -31.
For CNS(=O)(=O)c1cnccc1N1CCN(c2cccc(Cl)c2)CC1 the results were L major viab 100*, WT yeast gro inh 1, PMI act 0.9, PMI act satM6P 0.9 and Calpain2 inh -35.
`CCN1CCN(CCNC(=O)c2cn(C(C)c3ccccc3F)nn2)CC1` (centres undefined) gave Rad51 HR inh 0, L major viab -3, WT yeast gro inh -10, PMI act 1, PMI act satM6P 1 and Calpain2 inh -27.
For O=C(CN1CCNCC1)NCCSc1ccc(Cl)cc1 the results were Rad51 HR inh -23, L major viab 88*, WT yeast gro inh -6, PMI act 1.1, PMI act satM6P 1 and Calpain2 inh 30.
For O=C(C1CCCCC1)N(Cc1nc2sc3c(c2c(=O)[nH]1)CCCC3)Cc1cccs1 the results were Rad51 HR inh -6, L major viab 2, WT yeast gro inh 59*, PMI act 1, PMI act satM6P 0.9 and Calpain2 inh -208.
`Cc1ccc(-n2cc(CNCCN3CCOC3=O)c(-c3ccc(F)cc3)n2)cc1` gave Rad51 HR inh 1, L major viab 19, WT yeast gro inh 17, PMI act 0.8, PMI act satM6P 0.9 and Calpain2 inh 38.
Cc1ccc(C)c(Nc2nc(N)c3ccccc3n2)c1 was read as Rad51 HR inh 2, L major viab 98*, WT yeast gro inh 77, PMI act 1, PMI act satM6P 1 and Calpain2 inh -7.
Screening O=[N+]([O-])c1cccc(C2NCC(c3ccccc3Cl)c3c2[nH]c2ccccc32)c1 (centres undefined) returned Rad51 HR inh 6, L major viab 38, WT yeast gro inh 70*, PMI act 1.1, PMI act satM6P 1 and Calpain2 inh -82.
For c1ccc(Cc2ccc(OCCCNC3CCCC3)cc2)cc1 the results were Rad51 HR inh -1, L major viab 100*, WT yeast gro inh 47, PMI act 0.9, PMI act satM6P 0.9 and Calpain2 inh -63.
Cc1ccc(S(=O)(=O)N(C)C)cc1NC(=O)CSc1ncc(C(F)(F)F)cc1Cl was read as Rad51 HR inh 3, L major viab 61*, WT yeast gro inh 7, PMI act 1.1, PMI act satM6P 1 and Calpain2 inh -3.
Screening CCCCOC(=O)c1ccc(NC(=O)c2nn(C)cc2Br)cc1 returned Rad51 HR inh -6, L major viab 3, WT yeast gro inh 60*, PMI act 0.9, PMI act satM6P 0.9 and Calpain2 inh 33.
COc1ccc(-c2nnc(SCc3ccccc3F)o2)cc1OC was read as Rad51 HR inh -1, L major viab -3, WT yeast gro inh 6, PMI act 0.8, PMI act satM6P 0.9 and Calpain2 inh -25.
`NNC(=S)NCc1ccco1` gave Calpain2 inh -18.
Screening COc1ccc(-c2c(=O)n(OCc3ccccc3[N+](=O)[O-])c3ccccc3[n+]2[O-])c(OC)c1 returned Rad51 HR inh 9, L major viab 19, WT yeast gro inh -5, PMI act 1, PMI act satM6P 1 and Calpain2 inh 26.
`CCC(C)NCCOCCOc1ccc(Cl)cc1Br` (centres undefined) gave Rad51 HR inh -13, L major viab 96*, WT yeast gro inh 36, PMI act 0.9, PMI act satM6P 0.9 and Calpain2 inh 16.
